Assay results as given in ChEMBL document CHEMBL4033786, “Discovery of Novel 1-Cyclopentenyl-3-phenylureas as Selective, Brain Penetrant, and Orally Bioavailable CXCR2 Antagonists” (J Med Chem, 2018).
Values after ≈ are worked out from the molar mass of the structure shown. Active and inactive are the calls of the source. No cut-off for these calls is given here.

Experiments:
[1] = molecular target: T1, C-X-C chemokine receptor type 2 (Homo sapiens, UniProt P25025); test: Antagonist activity at TEV protease cleavage site linked GAL4-VP16-fused recombinant human CXCR2 expressed in cells assessed as inhibition of […] human CXCL1-stimulated beta-arrestin recruitment by CCF4-AM-fluorescence based FRET assay; format: cell-based; conditions: read-out: pIC50 (converted)
T1 sequence (P25025 whole entry): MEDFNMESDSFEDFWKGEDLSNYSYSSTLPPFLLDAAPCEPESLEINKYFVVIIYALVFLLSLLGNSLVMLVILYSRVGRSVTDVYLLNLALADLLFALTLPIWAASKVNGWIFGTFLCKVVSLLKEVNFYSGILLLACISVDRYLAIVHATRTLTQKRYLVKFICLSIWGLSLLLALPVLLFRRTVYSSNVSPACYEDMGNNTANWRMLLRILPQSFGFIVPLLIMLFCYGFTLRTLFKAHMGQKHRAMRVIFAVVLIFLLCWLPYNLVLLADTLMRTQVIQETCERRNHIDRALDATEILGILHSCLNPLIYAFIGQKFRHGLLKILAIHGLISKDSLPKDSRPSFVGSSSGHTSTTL
Procedure, shortened: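 Stable cell line expressing recombinant human CXCR2 linked to a TEV site and Gal4-VP16. Cells were starved 24 h at 37 °C, 5% CO2, then resuspended at ~200,000 cells/mL. They were given compound in DMSO (concentration-response), stimulated with 80 nM hCXCL1 and incubated overnight at 37 °C. CCF4-AM substrate was then added for 2 h at RT in the dark.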

[2] = Solubility of compound in fasted state simulated intestinal fluid measured after 4 hrs; format: physicochemical
Procedure, shortened: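 Solubility in FaSSIF, read after 4 h incubation.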

[3] = Passive permeability in MDCK2-MDR1 cells transduced with BacMam2-BCRP at 3 uM after 90 mins by Transwell assay; format: ADME, cell-based, Canis lupus familiaris, MDCK-MDR1; conditions: dog; read-out: permeability
Procedure, shortened: (§1)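 MDCKII-MDR1 cells transduced with BacMam2-BCRP and grown in Transwells. Compound at 3 μM, in duplicate, was incubated 90 min A→B (and B→A) with and without GF120918 (5 μM, dual P-gp/BCRP inhibitor). Passive permeability (Pexact, nm/s) was calculated by an equation from earlier work. The permeability ratio is A→B permeability with GF120918 over A→B permeability without it.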

[4] = molecular target: T1, C-X-C chemokine receptor type 2; test: Antagonist activity at CXCR2 in human whole blood assessed as inhibition of GROalpha-stimulated CD11b upregulation preincubated for 15 mins followed by GROalpha stimulation measured after 15 mins by FITC-staining based FACS analysis
[5] = Ratio of passive permeability in presence of dual P-gp/BCRP inhibitor GF120918 to absence of GF120918 in MDCK2-MDR1 cells transduced with BacMam2-BCRP at 3 uM after 90 mins by Transwell assay; format: ADME, cell-based, Canis lupus familiaris; conditions: dog, mdck2-mdr1, 1.5 h; procedure, shortened: as §1
[6] = Fraction unbound in Han-Wistar SOA rat model brain at 2 mg/kg administered via oral gavage by UPLC/MS/MS analysis; format: ADME, organism-based
[7] = Fraction unbound in Han-Wistar SOA rat model blood at 2 mg/kg administered via oral gavage by UPLC/MS/MS analysis; format: ADME, organism-based
Blood = test: Dose normalized AUC (0 to 7 hrs) in Han-Wistar SOA rat model blood at 2 mg/kg administered via oral gavage by UPLC/MS/MS analysis; format: ADME, organism-based; conditions: in vivo
Procedure, shortened: (§2)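 Male Han-Wistar rats were given 2 mg/kg by oral gavage as a suspension in DMSO:1% methylcellulose (1:99). Blood (cardiac puncture, EDTA-K2, under isoflurane) and brains were collected at 0.25–7 h. Brain was homogenised in 3-fold PBS, samples were protein-precipitated and quantified by UPLC/MS/MS.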

Brain = test: Dose normalized AUC (0 to 7 hrs) in Han-Wistar SOA rat model brain at 2 mg/kg administered via oral gavage by UPLC/MS/MS analysis; format: ADME, organism-based; conditions: in vivo; procedure, shortened: as §2
[8] = Ratio of brain dose normalized AUC (0 to 7 hrs) to […] dose normalized AUC (0 to 7 hrs), Kp of the compound in Han-Wistar SOA rat model at 2 mg/kg administered via oral gavage by UPLC/MS/MS analysis; format: ADME, organism-based
Procedure, shortened: (§3)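 Male Han-Wistar rats given a single 2 mg/kg oral gavage as a suspension in DMSO:1% methylcellulose (1:99). Blood was taken by cardiac puncture under isoflurane at 0.25–7 h, diluted 1:3 with water, and brains were homogenized in 3-fold PBS. Samples were extracted by acetonitrile protein precipitation and quantified by UPLC/MS/MS. Kp = brain DNAUC0-7h/blood DNAUC0-7h; Kp,uu = Kp×Fu,br/Fu,bl.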

[9] = molecular target: C-X-C chemokine receptor type 2 (Mus musculus, UniProt P35343); test: Antagonist activity at CXCR2 in C57 mouse whole blood assessed as inhibition of GROalpha-stimulated CD11b upregulation preincubated for 2 hr followed by GROalpha stimulation measured after 10 mins by FITC-staining based FACS analysis
C-X-C chemokine receptor type 2 (Mus musculus, UniProt P35343), sequence (P35343 whole entry): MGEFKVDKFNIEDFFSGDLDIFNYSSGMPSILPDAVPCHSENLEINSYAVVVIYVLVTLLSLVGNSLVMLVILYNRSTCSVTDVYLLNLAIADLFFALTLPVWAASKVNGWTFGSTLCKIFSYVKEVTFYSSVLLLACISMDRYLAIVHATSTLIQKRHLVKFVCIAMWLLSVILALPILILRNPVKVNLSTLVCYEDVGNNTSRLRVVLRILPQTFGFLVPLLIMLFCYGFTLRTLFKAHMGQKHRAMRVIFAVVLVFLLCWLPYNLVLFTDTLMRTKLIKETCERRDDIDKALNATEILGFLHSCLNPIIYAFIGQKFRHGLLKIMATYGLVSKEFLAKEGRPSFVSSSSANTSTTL

[10] = molecular target: C-X-C chemokine receptor type 2 (Mus musculus) (UniProt P35343); test: Antagonist activity at CXCR2 in C57 mouse whole blood assessed as inhibition of GROalpha-stimulated CD11b upregulation at 10 uM preincubated for 2 hr followed by GROalpha stimulation measured after 10 mins by FITC-staining based FACS analysis
C-X-C chemokine receptor type 2 (Mus musculus), sequence (P35343 whole entry): as above

[11] = Unbound brain-to-blood concentration ratio in Han-Wistar SOA rat model at 2 mg/kg administered via oral gavage by UPLC/MS/MS analysis; format: ADME, organism-based; conditions: read-out: K(p,uu,brain); procedure, shortened: as §3
[12] = Efflux ratio of passive permeability in MDCK2-MDR1 cells transduced with BacMam2-BCRP at 3 uM after 90 mins by Transwell assay; format: ADME, cell-based, Canis lupus familiaris, MDCK-MDR1; conditions: dog
Procedure, shortened: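 MDCKII-MDR1 cells transduced with BacMam2-BCRP in Transwells. Compound at 3 μM was measured in duplicate, A→B and B→A, after 90 min, with and without 5 μM GF120918. ER = B→A/A→B permeability without inhibitor. System qualified with amprenavir and dantrolene ERs.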

## CC1=CCC[C@H]1NC(=O)Nc1ccc(C#N)c(S(=O)(=O)C(C)(C)CC(F)(F)F)c1O
[1]
  IC50: 0.000158 µM
[2]
  solubility at 4 h: 0.408 mg/mL (≈ 916 µM)
[3]
  Papp at 1.5 h, 3 µM: 30 nm/s
[4]
  IC50: 1 µM
[5]
  Ratio: 4.3

## CC1=CCC[C@H]1NC(=O)Nc1ccc(Cl)c(S(=O)(=O)C(C)(F)F)c1O
[2]
  solubility at 4 h: 0.0508 mg/mL (≈ 129 µM)
[3]
  Papp at 1.5 h, 3 µM: 348 nm/s
[4]
  IC50: 0.631 µM
[6]
  fraction unbound: 0.051
[7]
  fraction unbound: 0.0065
Blood
  AUC/dose: 4331 ng·h/mL/mg/kg
Brain
  AUC/dose: 243 ng·h/g/mg/kg
[8]
  Kp: 0.06
[5]
  Ratio: 2.4

## CC1=CCC[C@H]1NC(=O)Nc1ccc(Cl)c(S(=O)(=O)[C@H]2C[C@H](N3CCCC3)C2)c1O
[2]
  solubility at 4 h: 0.758 mg/mL (≈ 1670 µM)
[3]
  Papp at 1.5 h, 3 µM: 205 nm/s
[4]
  IC50: 0.1 µM
[6]
  fraction unbound: 0.114
[7]
  fraction unbound: 0.0065
Blood
  AUC/dose: 11721 ng·h/mL/mg/kg
Brain
  AUC/dose: 296 ng·h/g/mg/kg
[8]
  Kp: 0.03
[5]
  Ratio: 2.8

## CC[C@@H](Nc1c(Nc2cccc(C(=O)N(C)C)c2O)c(=O)c1=O)c1ccc(C)o1 [NAVARIXIN ANHYDROUS]
[9]
  IC50: 0.0081 µM
[10]
  inhibition: Active

## CC1=CCC[C@H]1NC(=O)Nc1ccc(Cl)c(S(=O)(=O)C(C)(C)C(F)(F)F)c1O
[1]
  IC50: 0.000501 µM
[2]
  solubility at 4 h: 0.0034 mg/mL (≈ 7.71 µM)
[3]
  Papp at 1.5 h, 3 µM: 339 nm/s
[6]
  fraction unbound: 0.021
[7]
  fraction unbound: 0.007
Blood
  AUC/dose: 535 ng·h/mL/mg/kg
Brain
  AUC/dose: 107 ng·h/g/mg/kg
[8]
  Kp: 0.2
[11]
  Kp uu: 0.59
[5]
  Ratio: 1.6

## CC1=CCC[C@H]1NC(=O)Nc1ccc(Cl)c(S(=O)(=O)C(C)(C)C)c1O
[1]
  IC50: 0.001 µM
[2]
  solubility at 4 h: 0.0012 mg/mL (≈ 3.1 µM)
[3]
  Papp at 1.5 h, 3 µM: 364 nm/s
[4]
  IC50: 0.316 µM
[5]
  Ratio: 1.5

## CC1=CCC[C@H]1NC(=O)Nc1ccc(Cl)c(S(=O)(=O)[C@H]2C[C@H](N(C)C)C2)c1O
[2]
  solubility at 4 h: 0.387 mg/mL (≈ 905 µM)
[3]
  Papp at 1.5 h, 3 µM: 203 nm/s
[4]
  IC50: 0.126 µM
[6]
  fraction unbound: 0.137
[7]
  fraction unbound: 0.05
Blood
  AUC/dose: 2580 ng·h/mL/mg/kg
Brain
  AUC/dose: 161 ng·h/g/mg/kg
[8]
  Kp: 0.06
[5]
  Ratio: 3.4

## CC1=CCC[C@H]1NC(=O)Nc1ccc(Cl)c(S(=O)(=O)C(C)(C)[C@H]2CCOC2)c1O
[1]
  IC50: 0.00158 µM
[2]
  solubility at 4 h: 0.0252 mg/mL (≈ 56.9 µM)
[12]
  efflux ratio at 1.5 h, 3 µM: 2.2
[3]
  Papp at 1.5 h, 3 µM: 331 nm/s
[4]
  IC50: 0.316 µM
[6]
  fraction unbound: 0.033
[7]
  fraction unbound: 0.016
Blood
  AUC/dose: 63.8 ng·h/mL/mg/kg
Brain
  AUC/dose: 13.4 ng·h/g/mg/kg
[8]
  Kp: 0.21
[11]
  Kp uu: 0.42

## CC1=CCC[C@H]1NC(=O)Nc1ccc(C#N)c(S(=O)(=O)C(C)(C)C)c1O
[2]
  solubility at 4 h: 0.686 mg/mL (≈ 1820 µM)
[3]
  Papp at 1.5 h, 3 µM: 90 nm/s
[4]
  IC50: 0.158 µM
[6]
  fraction unbound: 0.116
[7]
  fraction unbound: 0.034
Blood
  AUC/dose: 2575 ng·h/mL/mg/kg
Brain
  AUC/dose: 73 ng·h/g/mg/kg
[8]
  Kp: 0.03
[5]
  Ratio: 4

## COCC(C)S(=O)(=O)c1c(Cl)ccc(NC(=O)N[C@@H]2CCC=C2C)c1O (stereo partly drawn)
[1]
  IC50: 0.00126 µM
[2]
  solubility at 4 h: 0.072 mg/mL (≈ 179 µM)
[12]
  efflux ratio at 1.5 h, 3 µM: 3.2
[3]
  Papp at 1.5 h, 3 µM: 282 nm/s
[4]
  IC50: 0.398 µM

## CC1=CCC[C@H]1NC(=O)Nc1ccc(Cl)c(S(=O)(=O)C2CCN(CCF)CC2)c1O
[1]
  IC50: 0.000631 µM
[2]
  solubility at 4 h: 0.288 mg/mL (≈ 625 µM)
[12]
  efflux ratio at 1.5 h, 3 µM: 7.3
[3]
  Papp at 1.5 h, 3 µM: 212 nm/s
[4]
  IC50: 0.2 µM

## CC1=CCC[C@H]1NC(=O)Nc1ccc(Cl)c(S(=O)(=O)C2CCN(C3CCC3)CC2)c1O
[1]
  IC50: 0.000398 µM
[2]
  solubility at 4 h: 0.491 mg/mL (≈ 1050 µM)
[12]
  efflux ratio at 1.5 h, 3 µM: 3.3
[3]
  Papp at 1.5 h, 3 µM: 320 nm/s
[4]
  IC50: 0.501 µM

## CC1=CCC[C@H]1NC(=O)Nc1ccc(Cl)c(S(=O)(=O)C2CCCOC2)c1O (stereo partly drawn)
[1]
  IC50: 0.00158 µM
[2]
  solubility at 4 h: 0.0137 mg/mL (≈ 33 µM)
[12]
  efflux ratio at 1.5 h, 3 µM: 9.6
[3]
  Papp at 1.5 h, 3 µM: 263 nm/s
[4]
  IC50: 0.251 µM

## CC1=CCC[C@H]1NC(=O)Nc1ccc(Cl)c(S(=O)(=O)C2(CF)CCOCC2)c1O
[1]
  IC50: 0.00126 µM
[2]
  solubility at 4 h: 0.0149 mg/mL (≈ 33.3 µM)
[12]
  efflux ratio at 1.5 h, 3 µM: 18.7
[3]
  Papp at 1.5 h, 3 µM: 218 nm/s
[4]
  IC50: 0.251 µM

## CC1=CCC[C@H]1NC(=O)Nc1ccc(Cl)c(S(=O)(=O)[C@]2(C)CCOC2)c1O
[2]
  solubility at 4 h: 0.0205 mg/mL (≈ 49.4 µM)
[3]
  Papp at 1.5 h, 3 µM: 252 nm/s
[4]
  IC50: 0.158 µM
[6]
  fraction unbound: 0.106
[7]
  fraction unbound: 0.036
Blood
  AUC/dose: 788 ng·h/mL/mg/kg
Brain
  AUC/dose: 60.5 ng·h/g/mg/kg
[8]
  Kp: 0.08
[11]
  Kp uu: 0.23
[5]
  Ratio: 2.4

## CC1=CCC[C@H]1NC(=O)Nc1ccc(Cl)c(S(=O)(=O)C(F)(F)CN(C)C)c1O
[1]
  IC50: 0.002 µM
[2]
  solubility at 4 h: 0.128 mg/mL (≈ 293 µM)
[12]
  efflux ratio at 1.5 h, 3 µM: 12.6
[3]
  Papp at 1.5 h, 3 µM: 266 nm/s
[4]
  IC50: 0.631 µM

## CC1=CCC[C@H]1NC(=O)Nc1ccc(Cl)c(S(=O)(=O)C(C)(C)[C@@H]2CCOC2)c1O
[1]
  IC50: 0.00126 µM
[2]
  solubility at 4 h: 0.0246 mg/mL (≈ 55.5 µM)
[3]
  Papp at 1.5 h, 3 µM: 127 nm/s
[5]
  Ratio: 4.5
